The list is not random: actives were taken first. Their share in the collection is about 3%.
UBC13 polyUb – UBC13 polyubiquitin chain formation inhibitors, primary screen, biochemical, TR-FRET, uHTS. AID 485273, 2010. Ubiquitin-conjugating enzyme E2 N (Homo sapiens), P61088. inhibition, % at 20 µM. 330,000 tested, 0.47% active; in the data active means inhibition above about 45%, passing the limit was not always enough
Apaf1 inhib – inhibitors of human Apaf-1 apoptosome, primary screen, biochemical, DEVD-Rh110 fluorescence, uHTS. inhibition, % at 20 µM. reconstituted apoptosome caspase-3 activity. 330,000 tested, 0.71% active. AID 489030, 2010; active means inhibition of at least 40% at 20 µM;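 further: plate controls were DMSO wells for no effect and DEVD-CHO caspase inhibitor wells for full effect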
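detection = Rh110 fluorescence intensity | test system = biochemical Apaf-1 apoptosome reconstitution | also added = cytochrome c and DEVD-Rh110 substrate | schedule = 30 min plus 50 min, RT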
SENP8 block-1 – human SENP8 protease inhibitors, primary screen, biochemical, fluorescence, Nedd8 protein substrate, uHTS; Sentrin-specific protease 8 (Homo sapiens), Q96LD8; recombinant SENP8; inhibition, % at 20 µM; 360,000 tested, 0.64% active; in the data active means inhibition mostly above about 40%, no sharp cut-off; inactive means mostly below about 27%
SENP8 block-2 – SENP8 protease inhibitors, primary screen, biochemical, luminescence; Sentrin-specific protease 8 (Homo sapiens), Q96LD8; purified SENP8, Z-RLRGG-aminoluciferin cleavage; inhibition, % at 10 µM; 330,000 tested, 1.2% active; in the data active means inhibition above about 50%
SENP7 block – SENP7 protease inhibitors, primary screen, biochemical, luminescence, uHTS; Sentrin-specific protease 7 (Homo sapiens), Q9BQF6; recombinant SENP7, Z-RLRGG-aminoluciferin luminescence, 40 min; inhibition, % at 5 µM; 330,000 tested, 1.5% active;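 active means inhibition above about 50% at the single test dose, limit read from the data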;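 further: plate controls were DMSO with enzyme for no effect and no enzyme buffer wells for full effect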
SENP6 block – SENP6 protease inhibitors, primary screen, biochemical, luminescence, uHTS. 330,000 tested, 1.8% active. inhibition, % at 10 µM. Sentrin-specific protease 6 (Homo sapiens), Q9GZR1. Recombinant SENP6 catalytic domain, aminoluciferin luminescence. AID 2599, 2010;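 active means inhibition above about 50% at the single tested dose, limit read from the data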;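 further: plate controls were DMSO wells with enzyme for no effect and DMSO wells lacking enzyme for full effect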
Target sequence (Q9GZR1 628-1112 limits assumed): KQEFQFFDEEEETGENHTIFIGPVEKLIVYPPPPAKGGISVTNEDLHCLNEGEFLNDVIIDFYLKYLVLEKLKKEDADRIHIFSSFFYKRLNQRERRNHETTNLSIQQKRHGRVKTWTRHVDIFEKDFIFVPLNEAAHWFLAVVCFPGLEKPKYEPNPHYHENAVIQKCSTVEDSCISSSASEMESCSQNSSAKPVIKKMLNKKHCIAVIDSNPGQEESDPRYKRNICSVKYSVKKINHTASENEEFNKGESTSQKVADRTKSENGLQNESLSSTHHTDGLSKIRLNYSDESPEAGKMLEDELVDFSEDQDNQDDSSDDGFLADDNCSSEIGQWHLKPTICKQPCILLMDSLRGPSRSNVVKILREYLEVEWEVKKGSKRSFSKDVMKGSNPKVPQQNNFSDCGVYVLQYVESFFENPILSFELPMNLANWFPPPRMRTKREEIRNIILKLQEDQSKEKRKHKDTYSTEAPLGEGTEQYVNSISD
SENP8 conf – SENP8 protease inhibitors, retest, confirmation, biochemical, luminescence, single concentration. shares compounds with SENP7 block. Recombinant SENP8, Z-RLRGG-aminoluciferin luminescence, 60 min. inhibition, % at 12.5 µM. 6,200 tested, 40% active. AID 488912, 2010;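 active means mean inhibition across replicates above about 50%, limit read from the data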
SENP6 confirm – SENP6 protease inhibitors, confirmation, biochemical, luminescence, single concentration; shares compounds with SENP7 block; recombinant SENP6, Z-RLRGG-aminoluciferin luminescence; inhibition, % at 12.5 µM; 6,200 tested, 58% active; AID 488915, 2010
SENP7 conf – SENP7 protease inhibitors, retest, confirmation, biochemical, luminescence, single concentration. AID 488917, 2010. 6,200 tested, 69% active. inhibition, % at 12.5 µM. recombinant SENP7, Z-RLRGG-aminoluciferin luminescence, 40 min. shares compounds with SENP7 block
Casp3 select – caspase-3 protease inhibitors, confirmation, selectivity assay for SENP inhibitor project, biochemical, single concentration. shares compounds with SENP7 block. purified caspase-3, Z-DEVD-aminoluciferin luminescence, 60 min. AID 488918, 2010. inhibition, % at 12.5 µM. 6,200 tested, 60% active;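 active means mean inhibition above about 50%, limit read from the data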;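 further: plate controls were enzyme with DMSO for no effect and wells without caspase-3 for full effect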
Luc interf – counter-screen for SENP inhibitors: luminescence interference; shares compounds with SENP7 block; Pre-incubated SENP8/Z-RLRGG-aminoluciferin, luciferase luminescence interference; inhibition, % at 12.5 µM; 6,200 tested, 39% active;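 active means mean inhibition above about 50% when retested at one dose, limit read from the data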;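 further: plate controls were DMSO wells with completed reaction for no effect and substrate without enzyme for full effect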
* marks the source's active call; other numbers are inactive results.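 How the source made its calls, unless noted: active means mean inhibition above about 50% in the one-dose retest (limit read from the data); inactive means the rest.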

Cc1cc(C(=O)COC(=O)c2ccccc2O)c(C)n1CC1CCCO1 (centres undefined) was read as UBC13 polyUb 0, Apaf1 inhib 2, SENP8 block-1 -21, SENP8 block-2 95*, SENP7 block 97*, SENP6 block 97*, SENP8 conf 98*, SENP6 confirm 99*, SENP7 conf 102*, Casp3 select 88* and Luc interf 56*.
CCN(CC(=O)c1c(N)n(C)c(=O)n(C)c1=O)c1cccc2ccccc12 was read as UBC13 polyUb -47, Apaf1 inhib 3, SENP8 block-1 -279, SENP8 block-2 54*, SENP7 block 29, SENP6 block 84*, SENP8 conf 12, SENP6 confirm 12, SENP7 conf 7, Casp3 select -4 and Luc interf -3.
`O=C(Nc1ccc(SC(F)(F)F)cc1)c1ccccn1` gave UBC13 polyUb 5, Apaf1 inhib 20, SENP8 block-1 6, SENP8 block-2 89*, SENP7 block 93*, SENP6 block 93*, SENP8 conf 86*, SENP6 confirm 94*, SENP7 conf 87*, Casp3 select 61* and Luc interf 38.
`CCC(C)(C)NC(=O)C(c1ccccn1)N(C(=O)c1csnn1)c1ccc(C)c(C)c1` (centres undefined) gave UBC13 polyUb 3, Apaf1 inhib -1, SENP8 block-1 13, SENP8 block-2 -3, SENP7 block -1 and SENP6 block -14.
Screening CN(C(=O)c1ccccc1)c1nc2ccccc2s1 returned UBC13 polyUb 9, Apaf1 inhib 4, SENP8 block-1 16, SENP8 block-2 44, SENP7 block 47, SENP6 block 71*, SENP8 conf 28, SENP6 confirm 51*, SENP7 conf 71*, Casp3 select 45 and Luc interf 43.
`Cc1ccc(N=Nc2c(=O)[nH]n3c(=O)cc(C)[nH]c23)cc1` gave UBC13 polyUb -217, Apaf1 inhib 4, SENP8 block-1 37, SENP8 block-2 54*, SENP7 block 43, SENP6 block 76*, SENP8 conf -16, SENP6 confirm 18, SENP7 conf 60*, Casp3 select 61* and Luc interf 45.
Screening O=C(CNCCc1ccccc1)N1CCc2ccccc2C1 returned UBC13 polyUb 1, Apaf1 inhib 3, SENP8 block-1 21, SENP8 block-2 3, SENP7 block 4 and SENP6 block 8.
For Cc1ccc(NC(=O)CNC(=O)c2cccs2)nc1 the results were UBC13 polyUb -4, Apaf1 inhib 6, SENP8 block-1 12, SENP8 block-2 1, SENP7 block 9 and SENP6 block 0.
For Cc1cccc(C(=O)Nc2sc(C)c(-c3ccccc3)c2C#N)c1 the results were UBC13 polyUb 8, Apaf1 inhib 17, SENP8 block-1 -47, SENP8 block-2 24, SENP7 block 33, SENP6 block 60*, SENP8 conf 30, SENP6 confirm 40, SENP7 conf 54*, Casp3 select 31 and Luc interf 8.
Screening Cc1sc(NC(=S)Nc2ccc(F)cc2)c(C(N)=O)c1C returned SENP8 block-1 -7.
For Cn1c(/C=C/c2cccc([N+](=O)[O-])c2)c([N+](=O)[O-])c(=O)n(C)c1=O the results were UBC13 polyUb -4, Apaf1 inhib 11, SENP8 block-1 20, SENP8 block-2 -6, SENP7 block -11 and SENP6 block 8.
`CCOc1ccc(OCC)c(NC(=O)C2CCCN(C(=O)c3ccc(Cl)cc3)C2)c1` (centres undefined) gave UBC13 polyUb 8, Apaf1 inhib 0, SENP8 block-1 6, SENP8 block-2 -2, SENP7 block -8 and SENP6 block 5.
C=CCOc1ccc(C2/C(=C(/O)c3ccc(OC)cc3)C(=O)C(=O)N2CCN2CCNCC2)cc1 (centres undefined) was read as UBC13 polyUb 2, Apaf1 inhib 23, SENP8 block-1 19, SENP8 block-2 -2, SENP7 block -2 and SENP6 block -1.
Cc1cc(C(=O)Nc2ccc(OCc3ccccc3)cc2)c(C)o1 was read as UBC13 polyUb 4, Apaf1 inhib 1, SENP8 block-1 18, SENP8 block-2 94*, SENP7 block 99*, SENP6 block 101*, SENP8 conf 74*, SENP6 confirm 96*, SENP7 conf 101*, Casp3 select 95* and Luc interf 64*.
Screening CN(C)c1ccc(/C=N\NC(=O)c2cccc3cc[nH]c23)cc1 returned UBC13 polyUb -11, Apaf1 inhib -1, SENP8 block-1 -430, SENP8 block-2 76*, SENP7 block 85*, SENP6 block 86*, SENP8 conf 84*, SENP6 confirm 82*, SENP7 conf 95*, Casp3 select 80* and Luc interf 64*.
O=C(O)c1ccc(N2Cc3ccccc3C2)cc1O was read as UBC13 polyUb -9, Apaf1 inhib -8, SENP8 block-1 -3, SENP8 block-2 65*, SENP7 block -2, SENP6 block 70*, SENP8 conf 4, SENP6 confirm 71*, SENP7 conf 89*, Casp3 select 90* and Luc interf 75*.
`Cn1cccc1C(=O)C(=O)Nc1ccc(Cl)cc1` gave UBC13 polyUb 0, Apaf1 inhib -9, SENP8 block-1 23, SENP8 block-2 86*, SENP7 block 95*, SENP6 block 90*, SENP8 conf 93*, SENP6 confirm 93*, SENP7 conf 100*, Casp3 select 90* and Luc interf 57*.
For O=C(Nc1ccc(N2CCCCCC2)cc1)c1ccc[nH]1 the results were UBC13 polyUb -17, Apaf1 inhib 24, SENP8 block-1 -5, SENP8 block-2 56*, SENP7 block 33, SENP6 block 66*, SENP8 conf 11, SENP6 confirm 9, SENP7 conf -2, Casp3 select -1 and Luc interf 35.
